According to PMC8867396 (Nature, 2021):
pKi: −log10 of the molar value. Where two headings read alike, the source gives them in different places.

Experiments:
σ1 receptor = σ1 receptor (Homo sapiens, UniProt Q99720); assay: Competition binding versus σ1 receptor; details: read-out: Ki (nM) σ1
human σ2 receptor = human σ2 receptor (Homo sapiens, UniProt Q5BJF2); assay: Competition binding of [3H]-DTG in Expi293 membranes expressing σ2 receptor; details: for Selectivity (σ1/σ2): ratio of σ1 Ki to σ2 Ki; for Ki: read-out: Ki (nM) σ2, competition with 10 nM [3H]-DTG; for pKi: read-out: σ2 Ki (affinity)
human σ2 receptor, sequence (Q5BJF2 whole entry): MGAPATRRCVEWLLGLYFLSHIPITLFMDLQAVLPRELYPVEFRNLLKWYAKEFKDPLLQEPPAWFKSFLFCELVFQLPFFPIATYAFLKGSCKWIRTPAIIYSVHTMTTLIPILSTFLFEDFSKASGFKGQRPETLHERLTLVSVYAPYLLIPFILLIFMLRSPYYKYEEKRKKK
How it was run: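 σ2-expressing Expi293 membranes were made by osmotic lysis (20 mM HEPES pH 7.5, 2 mM MgCl2), spun at 20,000 × g, and kept in 50 mM Tris pH 8.0 at −80 °C. Assay buffer: 50 mM Tris pH 8.0, 0.1% BSA, 10 nM [3H]-DTG and graded competitor; 37 °C, 90 min. 10 μM haloperidol set nonspecific binding. Filtration, scintillation counting; Ki by Cheng-Prusoff using measured probe Kd.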

[1] = test system: σ2 mutants (His21, Gln77); assay: Competition binding in σ2 receptor mutants disrupting water coordination; parameters: species or system human
How it was run: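 Expi293 membranes carrying wild-type or mutant σ2 (lysed osmotically in 20 mM HEPES pH 7.5, 2 mM MgCl2; pellet at 20,000 × g), in 50 mM Tris pH 8.0, 0.1% BSA, with 10 nM [3H]-DTG and graded competitor. Incubated 37 °C, 90 min, shaking. Filtered on PEI-soaked glass fibre, scintillation counted. Nonspecific binding with 10 μM haloperidol. Ki by Cheng-Prusoff; three technical replicates, mean ± SEM.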

[2] = Pharmacokinetics in male CD-1 mice, plasma and brain; assay type: in vivo; details: 10 mg/kg subcutaneous
mice = assay: Rotarod; assay type: in vivo; details: 1 hour or 24 hours post-injection; Z1665845742 10 mg/kg, Z4857158944 20 mg/kg, Z4446724338 10 mg/kg
SNI mice = assay: Spared nerve injury; assay type: in vivo; details: for anti-allodynic effect, mechanical thresholds versus vehicle: systemic (subcutaneous) administration to SNI mice
How it was run: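 Spared nerve injury under isoflurane: two sciatic branches ligated and transected, sural nerve intact; mice tested 7–14 days later. Test compound (10, 20 or 30 mg/kg) or vehicle (saline, cyclodextrin, kolliphor) given subcutaneously, random assignment. Hindpaw von Frey thresholds by up-down method at 1, 24, 48 h. Thresholds normalized to each mouse's post-SNI baseline; n = 5–10; ANOVA with Dunnett's test.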

σ1 receptor, sequence (Q99720 whole entry, species assumed): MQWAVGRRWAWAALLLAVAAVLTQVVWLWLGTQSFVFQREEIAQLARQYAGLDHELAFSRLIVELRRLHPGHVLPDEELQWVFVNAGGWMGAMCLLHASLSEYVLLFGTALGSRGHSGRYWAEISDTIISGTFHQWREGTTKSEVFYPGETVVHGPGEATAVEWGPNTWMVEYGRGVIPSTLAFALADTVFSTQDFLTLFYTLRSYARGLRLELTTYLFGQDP

Row | Ki (σ1 receptor) [nM] | Selectivity (σ1/σ2) (human σ2 receptor) | Ki (human σ2 receptor) [nM] | SMILES | also measured
1 | 1.6 | 0.1 | 27 | Fc1c(CN2CCN(C[C@@H]3CCCO3)CC2)ccc(Br)c1Cl [ZINC001237901728] | –
2 | 53 | 11.3 | 4.7 | O[C@@H](COCc1ccccc1F)CN1CC(Cc2ccccc2C(F)(F)F)C1 [ZINC001254761628] | –
3 | – | – | – | C1=C(c2c[nH]c3ncccc23)CCN(CCCc2ccccc2)C1 [Z1241145220] | pKi (human σ2 receptor): 8.43; reduction of affinity on mutation ([1]; Gln77 mutant versus wild-type σ2): about 10 fold; reduction of affinity on mutation ([1]; His21 mutant versus wild-type σ2): about 10 fold
4 | 32.7 | 4.9 | 6.7 | N/C(=N\Cc1ccc(F)cc1Br)NCC1CCC1 [ZINC000170908795] | –
5 | – | – | – | OC(CCc1ccccc1)CN1CC=C(c2c[nH]c3ncccc23)CC1 (stereo not shown) [Z1665845742] | AUC0→t (AUClast) ([2]; brain): 436000 ng·min/mL (g); AUC0→∞ (AUCinf_obs) ([2]; brain): 509000 ng·min/mL (g); Cmax ([2]; brain): 3150 ng/mL (g); Kel (Lambda_z) ([2]; brain): 0.000928 min⁻¹; T1/2 (HL_Lambda_z) ([2]; brain): 12.4 h; Tmax ([2]; brain): 0.333 h; AUC0→t (AUClast) ([2]; plasma): 99000 ng·min/mL (g); AUC0→∞ (AUCinf_obs) ([2]; plasma): 112000 ng·min/mL (g); Cmax ([2]; plasma): 968 ng/mL (g); Kel (Lambda_z) ([2]; plasma): 0.00374 min⁻¹; T1/2 (HL_Lambda_z) ([2]; plasma): 3.08 h; Tmax ([2]; plasma): 0.333 h; sedation or motor impairment on the rotarod (mice): No sedation or motor impairment; anti-allodynic effect, mechanical thresholds versus vehicle (SNI mice): anti-allodynic; selectivity for σ2 over σ1 (human σ2 receptor): 47 fold; pKi (human σ2 receptor): 8.30
6 | 16.2 | 1.6 | 10 | Cc1ccc(CCC2CCN(C(=O)CN3C[C@@H]4CC[C@@H](O)[C@H]4C3)CC2)cc1 [ZINC000544117725] | –
7 | 2.9 | 0.1 | 33.7 | Cc1ccc([C@H]2CCN(CC3(O)CCC3)C2)c(C)c1 [ZINC000348332392] | –
8 | – | – | – | c1ccc(CCCN2CCC(c3nnc4ccccn34)CC2)cc1 [Z163048780] | pKi (human σ2 receptor): < 5.00
9 | 1190 | 18 | 67.3 | O[C@@]1(CNCc2cccc3c2OCC3)CCc2ccccc21 [ZINC000921927365] | –
10 | 4.6 | 0.1 | 67.8 | Cc1ccc(CC2CN(CC3(O)CCSCC3)C2)cc1 [ZINC000656714762] | –
11 | – | – | – | COc1cccc2c1CCCC2CCCN1CCN(C2CCCCC2)CC1 (stereo not shown) [PB28, reference compound] | AUC0→t (AUClast) ([2]; brain): 229000 ng·min/mL (g); AUC0→∞ (AUCinf_obs) ([2]; brain): 240000 ng·min/mL (g); Cmax ([2]; brain): 948 ng/mL (g); Kel (Lambda_z) ([2]; brain): 0.00706 min⁻¹; T1/2 (HL_Lambda_z) ([2]; brain): 1.64 h; Tmax ([2]; brain): 1 h; AUC0→t (AUClast) ([2]; plasma): 8640 ng·min/mL (g); AUC0→∞ (AUCinf_obs) ([2]; plasma): 45900 ng·min/mL (g); Cmax ([2]; plasma): 42 ng/mL (g); Kel (Lambda_z) ([2]; plasma): 0.000937 min⁻¹; T1/2 (HL_Lambda_z) ([2]; plasma): 12.3 h; Tmax ([2]; plasma): 1 h; mice in which anti-allodynic effects were observed (SNI mice; systemic injection, 30 mg/kg): 60%
12 | – | – | – | CCCN1CCC=C(c2cc(-c3ccc(C)cc3)no2)C1 [PD-144418] | anti-allodynic effect, mechanical thresholds versus vehicle (SNI mice): anti-allodynia; anti-allodynia 24 or 48 hours post-injection (SNI mice; tested at 1, 24 and 48 hours after dosing): not sustained
13 | – | – | – | OC(CCc1ccccc1)CN1CCC(c2nnc3ccccn23)CC1 (stereo not shown) [Z1665798906] | σ2 activity in words (human σ2 receptor): σ2 inactive
14 | 128 | 30 | 4.3 | C[C@@H](c1ccccc1)[C@@H](O)CN1CCC(c2c[nH]c3ncccc23)CC1 [ZINC000450573233] | –
15 | 1.7 | 0.3 | 5.2 | CC[C@@H](CO)N1CCC(CCc2ccc(F)cc2F)CC1 [ZINC001460312963] | –
16 | – | – | – | C1=C(c2c[nH]c3ccccc23)CCN(CCCc2ccccc2)C1 [Z295861754] | decrease in σ2 affinity (human σ2 receptor; versus parent Z1241145220): 8 fold
17 | 4.9 | 2 | 2.4 | CC1CCC(O)(CN2CC(Cc3ccc(F)c(F)c3)C2)CC1 (stereo not shown) [ZINC000548355486] | –
18 | 13.4 | 5.6 | 2.4 | CC(C)CCO[C@@H]1CCN(C[C@H]2CC3(CCCCC3)CO2)C1 [ZINC001196519317] | –

Row | SMILES | Ki (σ1 receptor) [nM] | Selectivity (σ1/σ2) (human σ2 receptor) | Ki (human σ2 receptor) [nM] | also measured
19 | C[C@@H](C(=O)N(C)Cc1cccc(F)c1)N1CC=C(c2c[nH]c3ncccc23)CC1 [ZINC000533478938] | 1470 | 43 | 34.5 | –
20 | CC(C)(NCc1ccc2c(c1)OCCO2)[C@H](O)c1ccccc1 [ZINC000895657866] | 990 | 46 | 21.4 | –
